In PubChem BioAssay AID638 (SRMLSC, 2007):

tested on: E. coli BW25113 wild type growth inhibition, OD615; experiment: wild-type E. coli BW25113 antibacterial activity – OD615, dose response (AID 638)
Procedure, shortened: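 Assay system: E. coli BW25113 wild type. Doses: compound concentration series. Timing: 20 h compound exposure, 37 °C. Technique: OD615 absorbance. Medium: LB broth containing kanamycin at 50 µg/mL. Benchmarks: chloramphenicol at 30 µM final as inhibition control. Measure: IC50 from 4-parameter logistic, bounds fixed 0–100%.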

First: CCn1cc(C(=O)NCc2ccc3c(c2)OCO3)c(=O)c2cc(F)c(N3CCN(C)CC3)cc21
Second: CCn1cc(C(=O)Nc2nncs2)c(=O)c2cc(F)c(N3CCN(C(=O)c4ccco4)CC3)cc21
The IC50 of the first is 2.7-fold lower: 28.2 µM for the first, 75.6 µM for the second.

CCCCOc1ccc(NC2=NC3(CCCCC3)N=C(N)N2)cc1 and Oc1c(CN2CCCCC2)cc(Br)c2cccnc12 are within 1.5-fold of each other in IC50: 89 µM for the first, 61.3 µM for the second.

CCC(=O)N1CCN(c2cc3c(cc2F)c(=O)c(C(=O)O)cn3CC)CC1 and CCn1cc(C(=O)O)c(=O)c2cc(F)c(N3CCN(C(=O)Nc4ccccc4)CC3)cc21 are within 1.5-fold of each other in IC50: 3.16 µM for the first, 2.28 µM for the second.

Compared with CC(=O)c1c(C)n([O-])c2ccccc2[n+]1=O, CCSc1nnc(NC(=O)c2ccccn2)s1 is 4.8-fold higher in IC50: 19.5 µM for the first, 92.8 µM for the second.

Compared with COc1cc(Cc2cnc(N)nc2N)cc(OC)c1OC, C=CCNc1ncnc2c1[nH]c1ccc(C)cc12 is 51-fold higher in IC50: 0.688 µM for the first, 35.4 µM for the second. The first is the more potent here.

CO[C@@]1(NC(=O)Cc2cccs2)C(=O)N2C(C(=O)O)=C(COC(N)=O)CS[C@@H]21 and CC(=O)OCC1=C(C(=O)O)N2C(=O)[C@@H](NC(=O)Cc3cccs3)[C@H]2SC1 are within 1.5-fold of each other in IC50: 7.91 µM for the first, 10.6 µM for the second.

NC1C2CN(c3nc4c(cc3F)c(=O)c(C(=O)O)cn4-c3ccc(F)cc3F)CC12 (centres undefined) and COc1c(N2CCNC(C)C2)c(F)cc2c(=O)c(C(=O)O)cn(C3CC3)c12 (centres undefined) cannot be ordered by IC50: less than 0.195 µM for the first, less than 0.195 µM for the second.

O=C(Nc1nnc(-c2ccccc2)o1)c1ccc(Cl)cc1 and COc1cccc(C(=O)Nc2nnc(-c3cccs3)o2)c1 are within 1.5-fold of each other in IC50: 102 µM for the first, 79.6 µM for the second.

Going from CN(C)[C@@H]1C(=O)C(C(N)=O)=C(O)[C@@]2(O)C(=O)C3=C(O)c4c(O)ccc(Cl)c4[C@@H](O)[C@H]3C[C@@H]12 to CN1CCN(c2c(F)cc3c(=O)c(C(=O)O)cn4c3c2SCC4)CC1, the IC50 rises from 0.609 µM to 1.1 µM (1.8-fold).

Compared with O=C(Nc1cccc(Cl)c1)Nc1nccs1, N#Cc1ccc(NC(=O)Nc2ccc(Cl)cc2)cc1 is 2-fold lower in IC50: 96.1 µM for the first, 49.2 µM for the second. The second is the more potent here.

Going from c1ccc(-c2cccc(-c3ccccn3)n2)nc1 to O=S1(=O)Nc2c(ccc3cccnc23)-c2ccccc21, the IC50 falls from 66.8 µM to 26.8 µM (2.5-fold).

Compared with Cc1ccsc1C(=O)Nc1nnc(-c2ccco2)o1, O=c1ccsn1Cc1ccccc1 is 2.6-fold lower in IC50: 60.3 µM for the first, 23.6 µM for the second. The second is the more potent here.
